# Screening results (PubChem BioAssay)
# Hits are enriched below; roughly 2.6% of the tested compounds scored in any of these assays.
# Apaf-1 inh – inhibitors of human Apaf-1 apoptosome, primary screen, biochemical, DEVD-Rh110 fluorescence, uHTS; reconstituted apoptosome caspase-3 activity; inhibition, % at 20 µM; 0.71% of 330,000 active; AID 489030, 2010; active means inhibition of at least 40% at 20 µM;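 further: plate controls were DMSO wells for no effect and DEVD-CHO caspase inhibitor wells for full effect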
#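 System: reconstituted apoptosome with Apaf-1, cytochrome c, caspase-9, procaspase-3, dATP; Signal: Rh110 fluorescence intensity; Schedule: 30 min compound preincubation, 50 min activation, room temperature; Reagent: cytochrome c trigger plus (Z-DEVD)2-Rh110 caspase-3 substrate.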
# PAD4 inh – human PAD4 inhibitors, primary screen, biochemical, fluorescence polarization, 1536-well format; Protein-arginine deiminase type-4 (Homo sapiens), Q9UM07; inhibition, % at 6.36 µM; 0.41% of 330,000 active; AID 485272, 2010; recombinant PAD4, RCA probe fluorescence polarization;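 active means percent inhibition above a cutoff equal to the mean of all tested compounds plus 3 SD, cut at about 15% in these data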;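 further: 0% = PAD4 with RCA probe and DMSO and 100% = probe without PAD4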
# TDP2 inh – human TDP2 enzyme inhibitors, primary screen, biochemical, epi absorbance, recombinant enzyme | 0.34% of 370,000 active | AID 720702, 2013 | T5PNP hydrolysis, p-nitrophenol absorbance 415 nm | inhibition, % at 12.8 µM;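 active means inhibition above the mean of all tested compounds plus 3 SD, set per campaign, cut at about 25% in these data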;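 further: 0% = DMSO with enzyme and 100% = buffer with substrate but no TDP2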
#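 System – recombinant human TDP2 · Quantity – TDP2 enzyme at 120 nM final · Doses – single concentration, 12.8 µM nominal, with 1% DMSO · Incubation – 2 h at 37 °C · Measured by – epi absorbance of p-nitrophenol freed from T5PNP by hydrolysis · Read-out – % inhibition relative to enzyme-containing and enzyme-free wells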
# PRMT1 inh – PRMT1 methyltransferase inhibitors, primary screen, biochemical, fluorescence polarization. Protein arginine N-methyltransferase 1 (Homo sapiens), Q99873. recombinant PRMT1, activity-based probe fluorescence polarization. inhibition, % at 2.79 µM. 1.3% of 370,000 active;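 active means inhibition above about 21% made by adding two undisclosed values, limit read from the data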
# GSTO1 counter – inhibitors of recombinant GSTO1, primary screen, counter-screen for RBBP9 inhibitor project, biochemical, fluorescence polarization; Glutathione S-transferase omega-1 (Homo sapiens), P78417; 1.1% of 300,000 active; activity-based probe fluorescence polarization; inhibition, % at 5.96 µM; AID 1974, 2009;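 active means inhibition above the campaign mean inhibition plus 3 SD, cut at about 35% in these data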;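 further: 0% = GSTO1-1 with DMSO and 100% = wells lacking GSTO1-1 enzyme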
# Apaf-1 inh conf – Apaf-1 inhibitors, single-dose retest, confirmation, biochemical, fluorescence, DEVD-Rh110, 20 µM; shares compounds with Apaf-1 inh; reconstituted apoptosome, caspase-3 DEVD-Rh110 fluorescence; inhibition, % at 20 µM; 25% of 1,800 active;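 active means mean inhibition of at least 40% at 20 µM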;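 further: plate controls were DMSO wells for no effect and DEVD-CHO caspase inhibitor control wells for full effect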
# Rh110 interf inh – Rh110 fluorescence interference by putative Apaf-1 inhibitors, confirmation, artefact control for Apaf-1 inhibitor project, biochemical, 20 µM. shares compounds with Apaf-1 inh. activation (fluorescence interference), % at 20 µM. AID 504615, 2011. 1,800 tested, under 10 active. quenched caspase reaction;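 active means signal rise of 40% or more at 20 µM, treated as a fluorescence artifact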
# Apaf1 inh interf – fluorescence interference of Apaf-1 inhibitor hits, dose response, artefact control for Apaf-1 inhibitor project. shares compounds with Apaf-1 inh. fluorescence interference counterscreen, Apaf-1 assay format. IC50, µM. 460 tested, under 10 active. AID 588538, 2011; call rule not given here
# An asterisk follows results filed as active; x = not tested or not shown.
SMILES,Apaf-1 inh,PAD4 inh,TDP2 inh,PRMT1 inh,GSTO1 counter,Apaf-1 inh conf,Rh110 interf inh,others
CCN1/C(=C/c2ccc3ccccc3[n+]2CC)C=Cc2ccccc21,40.7*,-71.5,-11.0,4.5,-42.6,17.9,19.9,
COc1ccccc1CNC(=O)CN(C)Cc1ccc(SC)cc1,15.4,-4.1,-12.8,2.5,7.2,x,x,
Oc1ccc(/C=N/Nc2cc(N3CCOCC3)nc(N3CCOCC3)n2)cc1,10.9,-9.3,-7.6,1.9,31.4,x,x,
c1ccc2c(c1)CC/C2=N/Nc1nc2ccccc2[nH]1,57.1*,-0.9,5.8,1.5,6.1,12.0,4.0,
CCCCCc1cc(=O)oc2c(C(CCN3CCCC(C)C3)c3ccc(OC)cc3)c(OC)cc(OC)c12 (centres undefined),65.5*,-0.8,-11.3,-3.1,1.1,34.3,16.2,
Cc1c(C(=O)Nc2ccc(S(=O)(=O)N(C)C3CCN(C)CC3)cc2)oc2ccccc12,52.6*,-3.4,-6.1,1.5,x,20.8,1.9,
CCC(=O)c1ccc(OCC(=O)OCC(=O)N2CCc3ccccc32)cc1,5.3,0.6,-7.3,1.9,8.6,x,x,
COc1cccc(-c2sc3ccccc3c2-c2ccc(OCCN3CCCC3)cc2)c1,71.0*,-0.2,0.5,-2.5,x,24.5,14.3,
O=C(c1cccc(S(=O)(=O)NCc2ccccc2)c1)N1CCN(c2cccc(C(F)(F)F)c2)CC1,44.1*,3.3,-6.5,-9.4,-5.4,39.8,1.6,
C=CCN1C(=O)[C@@H](CC(=O)N2CCC(c3ccccc3)CC2)[C@]2(C(=O)OC)CCCCC=C12,x,x,1.9,-3.0,x,x,x,
O=C(Nc1ccc(-c2cccc(F)c2)cc1)C1CCCN(Cc2ccccn2)C1 (centres undefined),40.1*,1.9,1.6,-3.4,-4.7,14.5,-0.2,
COc1ccc(N2CCN(C(=O)CNC(=O)c3ccc4ccccc4c3)CC2)cc1,1.5,4.6,-13.2,-0.4,x,x,x,
COc1cccc(/C=C/C(=O)OCC(=O)NCCNC(=O)COC(=O)/C=C/c2cccc(OC)c2)c1,6.2,-0.1,0.6,1.7,x,x,x,
Cn1ccnc1C(O)c1ccccc1 (centres undefined),-3.9,1.1,-0.9,2.5,3.2,x,x,
CS(=O)(=O)c1nc(-c2ccc(Br)cc2)cc(-c2ccccc2)c1C#N,47.4*,-9.9,-2.8,-2.3,-7.5,59.1*,3.5,Apaf1 inh interf=>100
COc1ccc(CN2C(=O)CN(S(C)(=O)=O)CC2(C)C(=O)Nc2c(C)cccc2C)cc1OC (centres undefined),x,x,10.8,1.0,x,x,x,
CSc1ccccc1NC(=O)COc1ccc2c(c1)OCO2,45.3*,4.5,-2.3,4.2,x,38.5,7.7,
Cc1ccccc1NC(=O)c1c(C)[nH]c(=S)c(C#N)c1-c1ccc(Cl)cc1,-7.8,-7.6,-12.4,13.0,-13.4,x,x,
Cc1ccc(S(=O)(=O)NCc2ccccc2)cc1C(=O)N1CCN(c2ccccc2)CC1,58.3*,2.0,-0.7,4.3,x,39.6,7.6,
COc1cc2c(cc1OC)CN(Cc1cc(=O)n3c(-c4ccccc4)csc3n1)CC2,41.9*,-13.9,3.6,6.6,9.0,11.3,8.2,
CN(CC(=O)Nc1c(Cl)cccc1Cl)C(=O)c1cc2ccccc2cc1O,12.4,-0.9,7.7,1.7,8.7,x,x,
CCN(CC)CCn1c(SCC(=O)Nc2ccc3c(c2)CCC3)nc2ccccc2c1=O,50.9*,0.8,-9.4,21.2*,x,7.3,8.1,
O=C1NN(c2ccccc2)C(=O)/C1=C/c1coc2ccccc2c1=O,10.1,-1.9,-5.8,11.0,25.2,x,x,
O=C(NCCc1c[nH]c2ccccc12)OCc1cn(Cc2ccc(C(F)(F)F)cc2)nn1,x,x,2.9,-6.1,x,x,x,
C=CCN1[C@@H](Cc2ccccc2)COc2cc(F)ccc2S1(=O)=O,x,x,-5.2,2.3,x,x,x,
SMILES,Apaf-1 inh,PAD4 inh,TDP2 inh,PRMT1 inh,GSTO1 counter,Apaf-1 inh conf,Rh110 interf inh,others
COc1ccc(S(=O)(=O)Oc2ccc3cccc(N)c3c2)cc1,88.0*,-16.6,-9.2,5.9,7.5,12.7,13.4,
COc1cccc(-c2sc3ccc(OC)cc3c2-c2ccc(OCCN3CCCC3)cc2)c1,69.9*,-5.2,x,x,x,20.0,6.4,
CCN1CCN(S(=O)(=O)c2ccc(Cl)c(C(=O)N(C)Cc3cccc(Cl)c3Cl)c2)CC1,42.6*,5.3,-1.3,-0.3,-7.7,30.5,-0.5,
CCCCNc1c(-c2ccc(OC)c(Sc3ccc(OC)cc3)c2)nc2cnccn12,43.1*,-0.8,2.0,1.4,x,22.1,7.1,
CCOC(=O)C1CCN(c2cc3c(cc2NC(=O)c2ccccc2OCC)n(C)c(=O)n3C)CC1,40.4*,5.1,3.9,-1.8,-3.5,21.8,9.1,
Cc1ccc(-n2c(SCC(=O)Nc3cc(C)on3)nc3c([nH]c4ccccc43)c2=O)cc1,53.6*,2.4,6.0,-4.2,-3.9,14.1,-4.6,
CC(=O)Cn1cnc2c(sc3nc(C)cc(C)c32)c1=O,5.5,5.9,-9.4,1.3,6.4,x,x,
O=c1cc(N2CCCCC2)c(-c2ccccc2)nn1Cc1ccccc1,10.3,0.7,-4.1,3.1,3.5,x,x,
CCOC(=O)C[C@@H]1OC[C@H](C(C)C)N1S(=O)(=O)c1ccc(C)cc1,x,x,-1.7,-2.1,x,x,x,
O=C1C2C3C=CC(C3)C2C(=O)N1Cc1ccccc1 (centres undefined),-16.9,-0.2,-5.7,-2.3,3.5,x,x,
CCN(CC(=O)Nc1c(F)cccc1F)C(=O)c1ccc2ccccc2n1,-2.0,-0.8,7.0,1.0,4.3,x,x,
C[C@@H]1/C=C/CC(=O)N[C@H](c2ccccc2)[C@H](C)/C=C/CC(=O)N[C@@H]1c1ccccc1,x,x,3.7,-1.8,x,x,x,
